# From ChEMBL document CHEMBL4665798, “Novel Human Urate Transporter 1 Inhibitors as Hypouricemic Drug Candidates with Favorable Druggability” (J Med Chem, 2020)
# Columns and labels:
# [1] = MRT (0 to infinity) in Sprague-Dawley rat at 10 mg/kg, po by LC-MS analysis; type: ADME, organism-based; conditions: in vivo
# Outline: (§1)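 Male Sprague-Dawley rats, two groups, dosed iv or orally; compound in PEG 400/normal saline (70/30, V/V). Oral blood from sinus jugularis at 5 min to 24 h, plasma by centrifugation at 2200 g, stored -20 °C. Plasma with internal standard precipitated by methanol, quantified by LC-MS against spiked blank-plasma standard curves. Mean ± SD, n = 5.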
# [2] = target: T1, Solute carrier family 2, facilitated glucose transporter member 9 (Homo sapiens, UniProt Q9NRM0); experiment: Inhibition of GLUT9 (unknown origin)
# T1 sequence (Q9NRM0 whole entry): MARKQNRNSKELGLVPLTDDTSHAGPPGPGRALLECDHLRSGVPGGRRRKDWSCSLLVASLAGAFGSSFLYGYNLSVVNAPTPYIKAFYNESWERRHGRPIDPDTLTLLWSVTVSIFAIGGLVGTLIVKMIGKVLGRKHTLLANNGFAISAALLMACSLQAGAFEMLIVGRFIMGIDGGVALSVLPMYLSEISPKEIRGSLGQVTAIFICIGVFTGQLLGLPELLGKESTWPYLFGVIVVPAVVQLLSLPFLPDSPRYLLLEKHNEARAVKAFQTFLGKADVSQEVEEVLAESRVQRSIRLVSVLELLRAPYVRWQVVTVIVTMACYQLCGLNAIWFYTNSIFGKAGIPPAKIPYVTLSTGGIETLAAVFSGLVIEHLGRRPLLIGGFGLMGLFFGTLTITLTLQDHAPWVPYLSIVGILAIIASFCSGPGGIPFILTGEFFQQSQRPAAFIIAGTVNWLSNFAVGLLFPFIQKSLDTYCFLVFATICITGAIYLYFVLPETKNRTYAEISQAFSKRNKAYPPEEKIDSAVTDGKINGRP
# [3] = Tmax in Sprague-Dawley rat at 10 mg/kg, po by LC-MS analysis; type: ADME, organism-based; conditions: in vivo; outline: as §1
# [4] = Sub-acute toxicity in Kunming mouse assessed as hydropic degeneration of hepatocytes at 50 mg/kg, po administered as single dose every other day for 14 days by H and E staining based assay; type: organism-based; conditions: in vivo, 336 h, time 14 day
# [5] = Half-life in Sprague-Dawley rat at 10 mg/kg, po by LC-MS analysis; type: ADME, organism-based; conditions: in vivo; outline: as §1
# Mus musculus = experiment: Hypouricemic activity in Kunming mouse model of xanthine/potassium oxonate-induced acute hyperuricemia assessed as decrease in serum uric acid level at 2 mg/kg administered 3 hrs prior to xanthine/potassium oxonate and measured after 6 hrs relative to control; type: functional; set-up: scale not given: the % may be the effect or the level left; conditions: time 9 hrs
# Outline: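 Male Kunming mice, hyperuricemia induced by intragastric xanthine plus subcutaneous potassium oxonate (0.2 mL each). […] Groups: normal vehicle, untreated model, active control, test. Serum uric acid measured. Decrease ratio = (model SUA − compound SUA)/(model SUA − vehicle SUA).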
# [6] = Cmax in Sprague-Dawley rat at 10 mg/kg, po by LC-MS analysis; type: ADME, organism-based; set-up: route oral, dose 10 mg/kg; conditions: in vivo; outline: as §1
# [7] = Cmax in Sprague-Dawley rat at 20 mg/kg, po by LC-MS analysis; type: ADME, organism-based; set-up: route oral, dose 20 mg/kg; conditions: in vivo
# [8] = target: Voltage-gated inwardly rectifying potassium channel KCNH2 (Homo sapiens, UniProt Q12809); experiment: Inhibition of human ERG expressed in HEK293 cells at -80 mV holding potential by whole cell voltage patch clamp assay; type: cell-based
# Chain of Voltage-gated inwardly rectifying potassium channel KCNH2 (Q12809 whole entry): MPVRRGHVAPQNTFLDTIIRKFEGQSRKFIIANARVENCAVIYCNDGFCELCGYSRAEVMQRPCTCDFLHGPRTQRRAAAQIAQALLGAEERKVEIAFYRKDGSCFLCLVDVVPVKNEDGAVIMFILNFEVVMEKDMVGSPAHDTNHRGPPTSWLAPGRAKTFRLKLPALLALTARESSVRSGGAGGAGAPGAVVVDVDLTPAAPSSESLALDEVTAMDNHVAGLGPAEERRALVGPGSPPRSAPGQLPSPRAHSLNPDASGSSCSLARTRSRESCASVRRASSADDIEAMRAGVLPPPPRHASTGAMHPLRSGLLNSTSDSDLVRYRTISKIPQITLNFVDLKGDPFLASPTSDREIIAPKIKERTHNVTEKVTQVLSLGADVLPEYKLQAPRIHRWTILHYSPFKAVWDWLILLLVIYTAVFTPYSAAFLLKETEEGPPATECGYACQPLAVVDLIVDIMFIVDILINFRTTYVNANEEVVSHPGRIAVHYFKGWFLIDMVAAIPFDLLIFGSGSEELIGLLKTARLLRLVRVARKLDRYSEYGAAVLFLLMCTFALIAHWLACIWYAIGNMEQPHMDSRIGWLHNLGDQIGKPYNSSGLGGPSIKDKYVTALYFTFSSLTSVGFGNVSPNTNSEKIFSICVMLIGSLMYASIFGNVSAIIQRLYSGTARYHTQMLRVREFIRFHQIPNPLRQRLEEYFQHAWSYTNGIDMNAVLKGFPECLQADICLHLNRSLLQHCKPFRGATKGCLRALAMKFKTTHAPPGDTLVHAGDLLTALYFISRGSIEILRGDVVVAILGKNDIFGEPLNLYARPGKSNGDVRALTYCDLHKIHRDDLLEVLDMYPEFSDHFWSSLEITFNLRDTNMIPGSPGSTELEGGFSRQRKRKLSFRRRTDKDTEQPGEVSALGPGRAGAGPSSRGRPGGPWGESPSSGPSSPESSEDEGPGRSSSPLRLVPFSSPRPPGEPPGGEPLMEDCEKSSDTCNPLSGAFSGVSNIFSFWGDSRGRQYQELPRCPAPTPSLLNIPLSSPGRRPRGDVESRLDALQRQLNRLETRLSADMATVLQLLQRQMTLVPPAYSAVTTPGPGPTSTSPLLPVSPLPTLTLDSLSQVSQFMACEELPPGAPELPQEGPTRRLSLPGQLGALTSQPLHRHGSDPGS
# Outline: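 Manual patch clamp on HEK293 cells stably expressing hERG, cultured at least 24 h at 37 °C, 5% CO2. Pipettes 3–5 MΩ. Current stabilized 3 min with vehicle before compound. Compound kept on until peak tail current stable (<5% change) for ~5 sweeps. Cisapride monohydrate used as reference.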
# [9] = AUC (0 to t) in male Kunming mouse at 500 mg/kg, po by LC-MS/MS analysis; type: ADME, organism-based; set-up: dose 500 mg/kg; conditions: in vivo
# Outline: (§2)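 Male Kunming mice given oral compound in PEG 400/normal saline (70/30, V/V). Blood from submandibular or saphenous vein into K2EDTA tubes at 0.25 to 72 h. Plasma spun at 3200g near 4 °C, kept -70 °C, precipitated with acetonitrile plus dexamethasone internal standard. Quantified by LC-MS/MS against spiked blank-plasma standard curves.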
# [10] = AUC (0 to infinity) in male Kunming mouse at 2 mg/kg, po by LC-MS/MS analysis; type: ADME, organism-based; set-up: time infinity, route oral, dose 2 mg/kg; conditions: in vivo
# Outline: (§3)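 Male Kunming mice, ten in total, split into five groups; single oral dose in PEG 400/normal saline (70/30, v/v). Blood taken from submandibular or saphenous vein into K2EDTA tubes at 0.25, 0.5, 1, 2, 4, 8, 24, 48, 72 h. Plasma spun at about 4 °C and kept at -70 °C. Acetonitrile precipitation with dexamethasone internal standard, then LC-MS/MS against plasma standard curves.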
# Rattus norvegicus = species: Rattus norvegicus; experiment: Hypouricemic activity in rat model of xanthine/potassium oxonate-induced acute hyperuricemia assessed as decrease in serum uric acid level relative to control; type: functional; set-up: scale not given: the % may be the effect or the level left
# [11] = Oral bioavailability in Sprague-Dawley rat at 20 mg/kg by LC-MS analysis; type: ADME, organism-based; conditions: in vivo
# [12] = AUC (0 to t) in male Kunming mouse at 2 mg/kg, po by LC-MS/MS analysis; type: ADME, organism-based; set-up: dose 2 mg/kg; conditions: in vivo; outline: as §3
# [13] = AUC (0 to infinity) in male Kunming mouse at 500 mg/kg, po by LC-MS/MS analysis; type: ADME, organism-based; set-up: time infinity, route oral, dose 500 mg/kg; conditions: in vivo; outline: as §2
# [14] = Tmax in male Kunming mouse at 50 mg/kg, po by LC-MS/MS analysis; type: ADME, organism-based; conditions: in vivo; outline: as §3
# [15] = MRT (0 to infinity) in male Kunming mouse at 2 mg/kg, po by LC-MS/MS analysis; type: ADME, organism-based; conditions: in vivo; outline: as §3
# [16] = Tmax in male Kunming mouse at 2 mg/kg, po by LC-MS/MS analysis; type: ADME, organism-based; conditions: in vivo; outline: as §3
# [17] = AUC (0 to t) in male Kunming mouse at 50 mg/kg, po by LC-MS/MS analysis; type: ADME, organism-based; set-up: dose 50 mg/kg; conditions: in vivo; outline: as §3
# [18] = Cmax in male Kunming mouse at 2 mg/kg, po by LC-MS/MS analysis; type: ADME, organism-based; set-up: route oral, dose 2 mg/kg; conditions: in vivo; outline: as §3
SMILES,MRT inf [1] [h],IC50 [2] [µM],Tmax [3] [h],Activity [4],half-life [5] [h],Activity (Mus musculus) [%],Cmax [6] [ng/mL],Cmax [7] [ng/mL],IC50 [8] [µM],AUC(0-t) [9] [µg·h/mL],AUC(0-inf) [10] [µg·h/mL],Activity (Rattus norvegicus) [%],bioavailability [11] [%],AUC(0-t) [12] [µg·h/mL],AUC(0-inf) [13] [µg·h/mL],Tmax [14] [h],MRT inf [15] [h],Tmax [16] [h],AUC(0-t) [17] [µg·h/mL],Cmax [18] [ng/mL]
O=C(CSc1nnc(Br)n1-c1ccc(C2CC2)c2ccccc12)NS(=O)(=O)c1ccc(Br)cc1,5.6,31.7,1.8,Non-Toxic,3.4,97.84,3400,,,,,,,,,,,,,
CC(Sc1nc2ncccc2n1-c1ccc(C2CC2)c2ccccc12)C(=O)O (racemic),,,,Non-Toxic,,92.89,,15500,> 30,2960,13,83.96,76.3,13,2960,1.67,6.44,0.5,335,2080
